Columns and labels:
[1] = molecular target: T1, Cannabinoid receptor 1 (Homo sapiens, UniProt P21554); test: biochemical; type: cell-based, CHO
[2] = molecular target: T1, Cannabinoid receptor 1; test: Antagonistic activity towards cannabinoid receptor 1 expressed as [3H]Arachidonic acid release in CHO cells; type: functional, cell-based; settings: read-out: pA2 (converted)
[3] = molecular target: Cannabinoid receptor 2 (Homo sapiens, UniProt P34972); test: Affinity to displace CP-55940 binding from Cannabinoid receptor 2 of human expressed in CHO cells; type: cell-based
Outline: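 Bound and free ligand separated by glass-fibre filtration, filter radioactivity counted by liquid scintillation. IC50 values from at least two independent measurements combined and converted to Ki by Cheng-Prusoff.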

[4] = Mean percentage of compound transport through P-glycoprotein; expressed as p-glycoprotein affinity; type: ADME
Outline: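 Human MDR1 P-glycoprotein transport across a monolayer of PK1 LLC MDR cells; compound added at 1 µg/mL to one side. Bottom-to-top and top-to-bottom transport measured; Pgp factor taken as the ratio of bottom-to-top to top-to-bottom transport, given as mean percentage of compound transported.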

[5] = Mean percentage of compound transport through membrane; expressed as membrane transport; type: ADME
Outline: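 Transport across a PK1 LLC MDR (human MDR1) cell monolayer with compound at 1 µg/mL added to one side. Membrane passage taken as the mean percentage of compound moved bottom-to-top and top-to-bottom at 3 h after addition.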

[6] = Partition coefficient (logP); type: physicochemical; settings: octanol/water
Outline: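 n-Octanol/water partition measured by RP-HPLC following an OECD method. Mobile phase buffered at pH > 11 on an aluminum-based octadecyl stationary phase.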

[7] = molecular target: Cannabinoid receptor 1 (Rattus norvegicus) (UniProt P20272); test: In vivo effective dose to antagonise cannabinoid receptor 1 agonist (CP-55940) induced hypotension in rat upon peroral administration; type: functional, organism-based
[8] = molecular target: Cannabinoid receptor 1 (Mus musculus) (UniProt P47746); test: In vivo least effective dose required to antagonise cannabinoid receptor 1 agonist (WIN-55212) induced hypothermia in mouse upon peroral administration
Sequence of Cannabinoid receptor 1 (Mus musculus) (P47746 whole entry, looked up): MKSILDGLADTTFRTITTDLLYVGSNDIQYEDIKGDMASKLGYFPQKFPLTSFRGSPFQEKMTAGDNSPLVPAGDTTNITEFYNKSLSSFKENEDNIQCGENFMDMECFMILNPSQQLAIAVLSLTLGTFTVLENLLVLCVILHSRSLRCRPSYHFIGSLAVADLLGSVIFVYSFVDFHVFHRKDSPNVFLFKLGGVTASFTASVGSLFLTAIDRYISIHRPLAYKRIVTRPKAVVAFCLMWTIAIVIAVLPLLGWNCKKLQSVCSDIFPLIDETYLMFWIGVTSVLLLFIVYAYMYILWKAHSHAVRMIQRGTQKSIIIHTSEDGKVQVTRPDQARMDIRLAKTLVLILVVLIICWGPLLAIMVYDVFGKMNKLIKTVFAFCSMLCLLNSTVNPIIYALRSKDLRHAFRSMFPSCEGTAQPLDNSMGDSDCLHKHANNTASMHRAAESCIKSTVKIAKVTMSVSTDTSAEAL

Sequence of Cannabinoid receptor 1 (Rattus norvegicus) (P20272 whole entry): as the sequence (P47746 whole entry, looked up) above, with D95E counted along it
Sequence of Cannabinoid receptor 2 (P34972 whole entry): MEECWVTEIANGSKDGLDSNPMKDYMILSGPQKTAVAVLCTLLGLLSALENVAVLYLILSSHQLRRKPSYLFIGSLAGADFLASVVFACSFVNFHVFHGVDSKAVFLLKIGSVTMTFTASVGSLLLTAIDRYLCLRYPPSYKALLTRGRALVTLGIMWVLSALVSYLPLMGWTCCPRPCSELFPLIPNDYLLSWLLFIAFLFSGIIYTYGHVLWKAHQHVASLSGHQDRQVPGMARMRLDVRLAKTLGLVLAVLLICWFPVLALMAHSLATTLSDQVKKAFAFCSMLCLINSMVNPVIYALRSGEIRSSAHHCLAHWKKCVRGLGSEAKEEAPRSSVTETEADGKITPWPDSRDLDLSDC
T1 sequence (P21554 whole entry): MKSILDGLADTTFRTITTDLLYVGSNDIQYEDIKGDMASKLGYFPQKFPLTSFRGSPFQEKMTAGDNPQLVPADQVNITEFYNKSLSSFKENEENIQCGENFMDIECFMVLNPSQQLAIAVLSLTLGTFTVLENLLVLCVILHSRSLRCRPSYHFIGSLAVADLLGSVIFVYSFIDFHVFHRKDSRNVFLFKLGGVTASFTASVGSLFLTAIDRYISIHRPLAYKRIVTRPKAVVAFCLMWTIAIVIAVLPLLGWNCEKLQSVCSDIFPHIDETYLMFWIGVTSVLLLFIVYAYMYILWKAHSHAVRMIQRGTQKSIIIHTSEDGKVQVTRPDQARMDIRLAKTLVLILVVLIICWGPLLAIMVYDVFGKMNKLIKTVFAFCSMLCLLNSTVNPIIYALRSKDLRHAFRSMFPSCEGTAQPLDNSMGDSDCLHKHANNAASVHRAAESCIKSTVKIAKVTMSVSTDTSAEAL

SMILES | Ki [1] [nM] | Kb [2] [nM] | Ki [3] [nM] | further results
CN=C(NS(=O)(=O)c1ccc(OC)cc1)N1CC(c2ccccc2)C(c2ccc(Cl)cc2)=N1 (centres undefined) | 22.9 | 10 | – | –
CN=C(NS(=O)(=O)c1ccc(Cl)cc1)N1CC(c2ccc(Cl)cc2)C(c2ccc(Cl)cc2)=N1 (centres undefined) | 255 | – | – | –
C/N=C(\NS(=O)(=O)c1c(C)cc(C)cc1C)N1CC(c2ccccc2)C(c2ccc(Cl)cc2)=N1 (centres undefined) | 54.2 | 0.398 | – | –
CNC(=NS(=O)(=O)c1cccc(Cl)c1)N1CC(c2ccccc2)C(c2ccc(Cl)cc2)=N1 (centres undefined) | 13.9 | 2.51 | > 1000 | –
CN=C(NS(=O)(=O)c1ccc(Cl)cc1)N1C[C@H](c2ccccc2)C(c2ccc(Cl)cc2)=N1 [IBIPINABANT] | – | – | – | Activity [4]: 1.4; Activity [5]: 14.8; logP [6]: 4.8
O=C(NS(=O)(=O)c1ccc(Cl)cc1)N1CC(c2ccccc2)C(c2ccc(Cl)cc2)=N1 (centres undefined) | > 1000 | – | – | –
N=C(NS(=O)(=O)c1ccc(Cl)cc1)N1CC(c2ccccc2)C(c2ccc(Cl)cc2)=N1 (centres undefined) | – | – | – | ED50 [7]: > 30 mg/kg; LED [8]: > 30 mg/kg
C/N=C(\NS(=O)(=O)c1ccc(C(F)(F)F)cc1)N1C[C@@H](c2ccccc2)C(c2ccc(Cl)cc2)=N1 | – | – | – | ED50 [7]: > 30 mg/kg; LED [8]: > 30 mg/kg
C/N=C(\NS(=O)(=O)c1ccccc1Cl)N1CC(c2ccccc2)C(c2ccc(Cl)cc2)=N1 (centres undefined) | 75.4 | 5.01 | > 1000 | –
N=C(NS(=O)(=O)c1ccc(F)cc1)N1CC(c2ccccc2)C(c2ccc(Cl)cc2)=N1 (centres undefined) | 52.6 | 1 | > 1000 | –
CNC(=NS(=O)(=O)c1ccc(C(F)(F)F)cc1)N1CC(c2ccccc2)C(c2ccc(Cl)cc2)=N1 (centres undefined) | 221 | 0.501 | > 1000 | –
C/N=C(\NS(=O)(=O)c1cccc(C(F)(F)F)c1)N1CC(c2ccccc2)C(c2ccc(Cl)cc2)=N1 (centres undefined) | 36.5 | 0.794 | > 1000 | –
C/N=C(\NS(=O)(=O)c1ccc(C(F)(F)F)cc1)N1C[C@H](c2ccccc2)C(c2ccc(Cl)cc2)=N1 | – | – | – | ED50 [7]: 2 mg/kg; LED [8]: 1 mg/kg
C/N=C(\NS(=O)(=O)c1ccc(C(F)(F)F)cc1)N1CC(c2ccccc2)C(c2ccc(Cl)cc2)=N1 (centres undefined) | – | – | – | ED50 [7]: 8.9 mg/kg; LED [8]: 3 mg/kg
CN/C(=N\S(=O)(=O)c1ccc(Cl)cc1)N1CC(c2ccccc2)C(c2ccc(Cl)cc2)=N1 (centres undefined) | – | – | – | ED50 [7]: 15 mg/kg
C/N=C(\NS(=O)(=O)c1ccc(Cl)cc1)N1CC(c2ccccc2)C(c2ccc(F)cc2)=N1 (centres undefined) | 214 | 25.1 | – | –
CN=C(NS(=O)(=O)c1ccc(C(F)(F)F)cc1)N1C[C@@H](c2ccccc2)C(c2ccc(Cl)cc2)=N1 | 293 | 31.6 | > 1000 | –

SMILES | Ki [1] [nM] | Kb [2] [nM] | Ki [3] [nM] | further results
C/N=C(\NS(=O)(=O)c1ccc(F)cc1)N1CC(c2ccccc2)C(c2ccc(Cl)cc2)=N1 (centres undefined) | 338 | 3.16 | > 1000 | –
NC(=NS(=O)(=O)c1ccc(Cl)cc1)N1CC(c2ccccc2)C(c2ccc(Cl)cc2)=N1 (centres undefined) | 16.1 | 0.316 | > 1000 | Activity [4]: 1.7; Activity [5]: 7; logP [6]: 4.3
Cc1cc(C)c(S(=O)(=O)NC(=N)N2CC(c3ccccc3)C(c3ccc(Cl)cc3)=N2)c(C)c1 (centres undefined) | 24.2 | 0.398 | > 1000 | –
CN(C)/C(=N\S(=O)(=O)c1ccc(Cl)cc1)N1CC(c2ccccc2)C(c2ccc(Cl)cc2)=N1 (centres undefined) | 280 | 3.16 | > 1000 | Activity [4]: 1.4; Activity [5]: 15.2; logP [6]: 4.8; ED50 [7]: > 30 mg/kg
COc1ccc(S(=O)(=O)NC(=N)N2CC(c3ccccc3)C(c3ccc(Cl)cc3)=N2)cc1 (centres undefined) | 196 | 5.01 | > 1000 | –
CN/C(=N/S(=O)(=O)c1ccc(C(F)(F)F)cc1)N1C[C@H](c2ccccc2)C(c2ccc(Cl)cc2)=N1 | 35.9 | 1 | 3510 | –
C/N=C(\NS(=O)(=O)c1ccccc1)N1CC(c2ccccc2)C(c2ccc(Cl)cc2)=N1 (centres undefined) | 170 | 31.6 | – | –
C/N=C(\NS(=O)(=O)c1ccc2ccccc2c1)N1CC(c2ccccc2)C(c2ccc(Cl)cc2)=N1 (centres undefined) | 21.8 | 3.16 | – | –
CN/C(=N\S(=O)(=O)c1ccc(Cl)cc1)N1C[C@H](c2ccccc2)C(c2ccc(Cl)cc2)=N1 | – | – | – | ED50 [7]: 5.5 mg/kg
CN(C)/C(=N\S(=O)(=O)c1ccc(F)cc1)N1CC(c2ccccc2)C(c2ccc(Cl)cc2)=N1 (centres undefined) | > 1000 | > 31.6 | > 1000 | –
Cc1ccc(S(=O)(=O)NC(=N)N2CC(c3ccccc3)C(c3ccc(Cl)cc3)=N2)cc1 (centres undefined) | 197 | 3.98 | > 1000 | ED50 [7]: > 30 mg/kg; LED [8]: > 30 mg/kg
CN=C(NS(=O)(=O)c1ccc(Cl)cc1)N1CC(c2ccc(F)cc2)C(c2ccc(Cl)cc2)=N1 (centres undefined) | 584 | – | – | –
C/N=C(\NS(=O)(=O)c1ccc(Cl)cc1)N1C[C@@H](c2ccccc2)C(c2ccc(Cl)cc2)=N1 | – | – | – | ED50 [7]: > 30 mg/kg
C/N=C(\NS(=O)(=O)c1ccc(C)cc1)N1CC(c2ccccc2)C(c2ccc(Cl)cc2)=N1 (centres undefined) | – | 2.51 | – | –
C/N=C(\NC(=O)c1ccc(Cl)cc1)N1CC(c2ccccc2)C(c2ccc(Cl)cc2)=N1 (centres undefined) | 70.6 | 2 | – | –
CS/C(=N\S(=O)(=O)c1ccc(C(F)(F)F)cc1)N1CC(c2ccccc2)C(c2ccc(Cl)cc2)=N1 (centres undefined) | 16.6 | 0.2 | > 1000 | –

— ChEMBL document CHEMBL1148395, “Synthesis, biological properties, and molecular modeling investigations of novel 3,4-diarylpyrazolines as potent and selective CB(1) cannabinoid receptor antagonists” (J Med Chem, 2004)
